Measurements from ChEMBL document CHEMBL4376878, “Potent Thiophene Antagonists of Human Complement C3a Receptor with Anti-Inflammatory Activity” (J Med Chem, 2020).
Calls of active or inactive are those of the source. The calls are words filed in the database; no cut-off is given here.

Key:
[1] = biological target: T1, C3a anaphylatoxin chemotactic receptor (Homo sapiens) (UniProt Q16581); assay: Potency index, ratio of SB290157 IC50 to test compound IC50 for antagonist activity at C3a receptor in human MDM cells; format: cell-based
T1 sequence (whole entry): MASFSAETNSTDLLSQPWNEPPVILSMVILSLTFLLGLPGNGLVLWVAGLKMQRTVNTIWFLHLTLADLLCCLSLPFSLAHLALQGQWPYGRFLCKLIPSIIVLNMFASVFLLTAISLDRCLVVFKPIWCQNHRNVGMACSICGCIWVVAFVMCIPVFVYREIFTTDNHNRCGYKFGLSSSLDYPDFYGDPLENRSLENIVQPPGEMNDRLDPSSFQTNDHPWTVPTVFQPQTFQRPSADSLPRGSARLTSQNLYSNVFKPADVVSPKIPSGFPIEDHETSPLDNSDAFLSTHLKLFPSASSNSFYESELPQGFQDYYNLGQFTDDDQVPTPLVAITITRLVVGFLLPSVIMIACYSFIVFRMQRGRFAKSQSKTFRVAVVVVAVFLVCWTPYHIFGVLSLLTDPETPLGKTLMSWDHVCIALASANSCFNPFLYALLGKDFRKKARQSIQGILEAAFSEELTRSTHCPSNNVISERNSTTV

[2] = biological target: T2, C5a anaphylatoxin chemotactic receptor 1 (Homo sapiens) (UniProt P21730); assay: Antagonist activity at C5a receptor in human MDM cells assessed as inhibition of C5a-induced intracellular calcium release preincubated for 30 mins followed by C5a addition and measured at 1 sec interval for => 200 secs by Fluo-3 AM dye-based FLIPR assay; format: functional, cell-based
T2 sequence (whole entry): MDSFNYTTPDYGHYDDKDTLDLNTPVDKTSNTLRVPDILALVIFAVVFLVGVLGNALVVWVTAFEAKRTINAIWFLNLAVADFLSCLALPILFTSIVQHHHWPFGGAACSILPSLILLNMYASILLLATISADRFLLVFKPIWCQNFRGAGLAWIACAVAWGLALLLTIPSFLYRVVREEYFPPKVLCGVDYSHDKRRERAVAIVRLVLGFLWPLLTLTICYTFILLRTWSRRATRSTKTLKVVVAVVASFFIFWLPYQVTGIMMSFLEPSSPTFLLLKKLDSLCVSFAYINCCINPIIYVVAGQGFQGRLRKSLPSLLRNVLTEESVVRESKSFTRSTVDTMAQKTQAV
Summary of the method: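 HMDMs from CD14+ monocytes after 7 days in M-CSF; 5 × 10⁴ cells/well seeded overnight. Cells loaded 1 h at 37 °C with 4 μM Fluo-3 AM, then washed into HBSS with 2.5 mM probenecid and 20 mM HEPES, pH 7.4. Antagonist preincubated 30 min at 37 °C before C5a. Fluorescence (ex 495/em 520 nm) read every 1 s for ≥200 s.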

[3] = Stability of the compound in rat liver microsomes at 1 uM preincubated for 5 mins followed by NADPH addition and measured after 1 hr by LC-MS/MS analysis; format: ADME, Microsome
Summary of the method: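 Compound at 1 μM in 100 mM phosphate buffer, pH 7.4 (0.1% DMSO), was incubated with rat liver microsomes […] at 37 °C before further NADPH was added. Aliquots taken at 0, 5, 15, 30 and 60 min were quenched in MeCN/H₂O (9:1), centrifuged and analysed by LC-MS/MS. Microsomal activity was confirmed in parallel with SLIGRL-NH₂; n = 3.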

[4] = biological target: T1, C3a anaphylatoxin chemotactic receptor (Homo sapiens); assay: (§1) Antagonist at C3a receptor in human LAD2 cells assessed as inhibition of C3a-induced beta-hexosaminidase release preincubated for 30 mins followed by C3a addition; format: cell-based
Summary of the method: (§2)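 LAD2 mast cells grown with SCF, 1 × 10⁴ cells/well seeded overnight and presensitized overnight with IgE (100 ng/mL). Compounds preincubated 30 min at 37 °C in 0.1 M HEPES pH 7.4, then C3a added and β-hexosaminidase release measured. IC50 is concentration inhibiting 50% of release induced by 100 nM C3a; n ≥ 3.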

[5] = biological target: T3, C3a anaphylatoxin chemotactic receptor (Homo sapiens, UniProt Q16581); assay: as §1; format: cell-based; summary of the method: as §2
T3 sequence (Q16581 whole entry): T1 sequence (whole entry)

[6] = Tmax in Wistar rat at 10 mg/kg, po by LC-MS/MS analysis; format: ADME, organism-based; conditions: in vivo
Summary of the method: (§3)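 Male Wistar rats with jugular vein catheter, fasted overnight; dosed p.o. by gavage in olive oil or i.v. via catheter in 50% DMSO. Blood drawn from conscious unrestrained rats 5 min before dosing, then 5, 15, 30 min and 1–8 h after. Volume replaced with heparinized saline. Rats fed after 4 h sample. n = 3 per route.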

[7] = Cmax in Wistar rat at 10 mg/kg, po by LC-MS/MS analysis; format: ADME, organism-based; design: dose 10 mg/kg, route oral; conditions: in vivo; summary of the method: as §3
Rattus norvegicus [8] = assay: Antiinflammatory activity in Wistar rat model of BR103-induced paw edema assessed as reduction in hind paw swelling at 10 mg/kg, po administered via gavage pretreated for 4 hrs followed by BR103 challenge and measured after 30 mins by digital caliper method relative to control; format: functional, organism-based
Summary of the method: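 Male Wistar rats given 10 mg/kg p.o. in olive oil at 0.5, 1, 2 or 4 h before i.pl. BR103 (350 μg in 100 μL 5% DMSO). Control rats received olive oil. Paw thickness and width measured by digital calipers at 0 and 0.5 h after agonist. n = 3–5 per group, one-way ANOVA.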

Rattus norvegicus [9] = assay: Antiinflammatory activity in Wistar rat model of BR103-induced paw edema assessed as reduction in Tnf gene expression at 10 mg/kg, po administered via gavage pretreated for 2 hrs followed by BR103 challenge and measured after 30 mins by SYBR green dye based RT-PCR analysis; format: functional, organism-based
Summary of the method: (§4)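 Rats given 10 mg/kg p.o. in olive oil 2 h before i.pl. BR103 (350 μg/paw). Paws collected 0.5 h after agonist and homogenized in TRIsure for RNA. qPCR run in duplicate, normalized to Hprt, with fold change relative to sham. n = 3–5 male Wistar rats per group.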

Rattus norvegicus [10] = assay: Antiinflammatory activity in Wistar rat model of BR103-induced paw edema assessed as reduction in Il1b gene expression at 10 mg/kg, po administered via gavage pretreated for 2 hrs followed by BR103 challenge and measured after 30 mins by SYBR green dye based RT-PCR analysis; format: functional, organism-based; summary of the method: as §4
Rattus norvegicus [11] = assay: Antiinflammatory activity in Wistar rat model of BR103-induced paw edema assessed as reduction in Ccl2 gene expression at 10 mg/kg, po administered via gavage pretreated for 2 hrs followed by BR103 challenge and measured after 30 mins by SYBR green dye based RT-PCR analysis; format: functional, organism-based; summary of the method: as §4
Rattus norvegicus [12] = assay: Antiinflammatory activity in Wistar rat model of BR103-induced paw edema assessed as increase in number of intact mast cells at 10 mg/kg, po administered via gavage pretreated for 2 hrs followed by BR103 challenge and measured after 30 mins by alcian blue/safranin O staining-based histopathological analysis; format: functional, organism-based
Summary of the method: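 Male Wistar rats 7–8 weeks old, given 10 mg/kg p.o. in olive oil 2 h before i.pl. BR103 (350 μg/paw). Sham/control received olive oil. Left paw plantar tissue taken 30 min after agonist and fixed in formalin. Frozen 5 μm sections stained with alcian blue/safranin O, or immunostained for tryptase, histamine or ED1. Positive cells quantified; n = 5 per group, one-way ANOVA.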

Rattus norvegicus [13] = assay: Antiinflammatory activity in Wistar rat model of BR103-induced paw edema assessed as reduction in hind paw swelling at 10 to 30 mg/kg, po administered via gavage pretreated for 2 hrs followed by BR103 challenge and measured after 30 mins by digital caliper method

With `Cc1cc(C(c2ccc(Cl)cc2)c2ccc(Cl)cc2)sc1C(=O)N[C@@H](CCCNC(=N)N)C(=O)O` the Ratio IC50 [1] was 100, the inhibition [2] was “inactive” and the Stability [3] was “Stable”. For the same compound, the inhibition [4] was “Dose-dependent effect”, the IC50 [5] was 8 nM and the Tmax [6] was 5 h. The Cmax [7] was 88 ng/mL, the Activity (Rattus norvegicus [8]) was “Active” and the Activity (Rattus norvegicus [9]) was “Active”. The Activity (Rattus norvegicus [10]) was “Active”, the Activity (Rattus norvegicus [11]) was “Active” and the Activity (Rattus norvegicus [12]) was “Active”. For the same compound, the Activity (Rattus norvegicus [13]) was “inactive”.
